Assay results: PubChem BioAssay
Results filed as inconclusive are left out.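 The calls were made as follows, unless noted: active = growth inhibition above 25% in both replicates, a cutoff set 3 SD above the mean; inconclusive = above 25% in only one replicate; inactive = the rest.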

Experiments:
[1] = OD615 S. cerevisiae growth inhibition, permissive medium, pilot counter-assay, permissive growth control for S. cerevisiae lifespan shortening project (AID 705); settings: OD615, 24 h, at 10 µM, stronger effect = higher value
Summary of the method: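 System: S. cerevisiae with engineered DeaD lifespan system / Measured by: absorbance (optical density) at 615 nm / Read-out: reduction in yeast growth (OD615) / Times: 4 h cell pre-growth, 24 h exposure at 30 °C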

[2] = Restrictive medium S. cerevisiae growth inhibition, OD615, pilot screen of yeast lifespan reduction project, restrictive growth control (AID 706;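 active = growth inhibition above a set limit, 3 SD over mean compound inhibition, in both replicates, cut at about 43% in these data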;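 also: modified DeaD lifespan yeast strain shifted to restrictive glucose medium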); settings: OD615, 48 h, at 10 µM, stronger effect = higher value
Summary of the method: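 System: Engineered S. cerevisiae DeaD strain | Buffer or medium: Glucose-based CSMM-D restrictive medium | Schedule: 4 h pre-incubation, 48 h exposure at 30 °C | Technique: Optical density at 615 nm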

[3] = viability gain of MRP-1-high H69AR cells under doxorubicin, pilot screen, MRP-1 activator project, CellTiter-Glo, duplicate (AID 807;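 active = viability increase at or above a cutoff of the median across tested compounds plus 3 SD, cut at about 8.5% in these data, passing the limit was not always enough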;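 also: compound pretreatment 18-22 h then 72 h combined with doxorubicin; 0% = doxorubicin alone and 100% = vehicle without doxorubicin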); settings: H69AR viability with doxorubicin, CellTiter-Glo luminescence; at 10 µM; stronger effect = higher value
[4] = growth suppression of beta-catenin knockout HCT116, pilot screen, human colon tumor cells (AID 823;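 active = cell viability at or below a set limit in both duplicate runs, the limit being the all-compound median minus 4 SD, cut at about 23% in these data, passing the limit was not always enough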;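 also: 0% = wells killed by 20 µM Hyamine and 100% = untreated DMSO cell wells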); settings: CellTiter-Glo, 60 h, at 10 µM, stronger effect = lower value
[5] = growth suppression of PTEN-deleted HCT116, pilot screen, cell-based, HCT116 clonal line, CellTiter-Glo (AID 824;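 active = viability at or below 27.92% in each of two runs, the all-compound median minus 4 SD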;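 also: 0% = 20 µM Hyamine control and 100% = vehicle cell control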); settings: 60 h, at 10 µM, stronger effect = lower value
[6] = inhibitors of the yeast RAM network, pilot screen, dse1pr::URA3 reporter, 5-FOA selection (AID 869;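 active = inhibition over a set limit, the all-compound mean plus 3 SD, in both replicate runs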;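 also: 0% = DMSO wells with no growth and 100% = 10 µM 1-NA-PP1 with full growth; RAM network block rescues cells from 5-FOA so hits raise OD615 growth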); settings: S. cerevisiae dse1pr::URA3 5-FOA growth, OD615, 2 d; at 10 µM; stronger effect = higher value; strain carries analog-sensitive mutant Cbk1 kinase
[7] = RAM signaling pathway blockade in yeast – S. cerevisiae, Pdr1DBD-CYC8 efflux-inhibited sensitized strain, primary screen (AID 1298;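 active = RAM network inhibition above 8.4% in each of two replicates, 3 SD over the compound average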;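 also: 0% = DMSO untreated cells without growth and 100% = 10 µM 1-NA-PP1 full growth; higher means more yeast growth rescued from 5-FOA killing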); settings: S. cerevisiae cbk1-as DSE1-URA3 strain, 5-FOA growth OD615, 2 d; at 50 µM; stronger effect = higher value

CCC(=O)Nc1nc2c(OC)ccc(OC)c2s1
inactive: growth inhibition [1] -2.06% | growth inhibition [2] 0.075% | viability increase [3] -2.87% | viability [4] 97.5% | viability [5] 94.5% | inhibition [6] 1.07% | RAM network inhibition [7] 2.34%

CSC1=NCCN1C(=O)Cc1ccc(F)cc1
inactive: growth inhibition [1] -0.72% | growth inhibition [2] 0.85% | viability increase [3] 2.96% | viability [4] 105% | viability [5] 103% | inhibition [6] 0.725% | RAM network inhibition [7] 4.04%

Cc1ccc2sc(NC(=O)CN3C(=O)CCC3=O)nc2c1C
inactive: growth inhibition [1] -10.4% | growth inhibition [2] -12.7% | viability increase [3] 2.23% | viability [4] 114% | viability [5] 109% | inhibition [6] 0.805% | RAM network inhibition [7] 2.15%

CCN(CC)CCCN1C(=O)C(O)=C(C(=O)c2ccc(C)o2)C1c1cccs1 (stereo not given)
inactive: growth inhibition [1] 0.37% | growth inhibition [2] -6.93% | viability increase [3] -4.04% | viability [4] 97.5% | viability [5] 96.2% | inhibition [6] 2.01% | RAM network inhibition [7] 2.8%

Cc1ccc(N(CC(N)=O)C2SC(=O)N(C)C2=O)cc1 (stereo not given)
inactive: growth inhibition [1] -11.9% | growth inhibition [2] -7.83% | viability increase [3] -2.96% | viability [4] 97.8% | viability [5] 102% | inhibition [6] 1.09% | RAM network inhibition [7] 3.14%

Cc1nc2scc(-c3cccs3)c2c(=O)o1
inactive: growth inhibition [1] -24% | growth inhibition [2] 14.4% | viability increase [3] -1.96% | viability [4] 95.8% | viability [5] 98.7% | inhibition [6] 1.73% | RAM network inhibition [7] 3.15%

O=C(NCCCN1CCOCC1)c1ccc(CS(=O)(=O)c2ccc(Br)cc2)o1
inactive: growth inhibition [1] -9.31% | growth inhibition [2] -11% | viability increase [3] -0.56% | viability [4] 99.8% | viability [5] 96.2% | inhibition [6] 2.23% | RAM network inhibition [7] 3.6%

Cc1c(C(=O)N2CCCc3ccccc32)sc2nc(-c3ccccc3)cn12
inactive: growth inhibition [1] -8.77% | growth inhibition [2] 0.195% | viability increase [3] -2.82% | viability [4] 65.9% | viability [5] 68.4% | inhibition [6] 2.46% | RAM network inhibition [7] 5.58%

Cc1ccc(-n2ncc3c(=O)[nH]c(SCC(=O)N4CCCC4)nc32)cc1C
inactive: growth inhibition [1] -6.01% | growth inhibition [2] -4.8% | viability increase [3] -4.32% | viability [4] 105% | viability [5] 91.8% | inhibition [6] 1.81% | RAM network inhibition [7] 1.73%

CCN1CCCC1CNC(=O)C1c2ccccc2C(=O)N(CCOC)C1c1ccc(F)cc1 (stereo not given)
inactive: growth inhibition [1] -3.19% | growth inhibition [2] -18.9% | viability increase [3] -1.76% | viability [4] 95.6% | viability [5] 98.1% | inhibition [6] 1.17% | RAM network inhibition [7] 7.82%

Cc1onc(-c2ccccc2Cl)c1C(=O)N(C)C1CCCCC1
inactive: growth inhibition [1] -18.5% | growth inhibition [2] -9.2% | viability increase [3] -2.42% | viability [4] 46.5% | viability [5] 63.2% | inhibition [6] -0.15% | RAM network inhibition [7] 2.15%

Cc1ccc(-c2nn3c(C)nnc3s2)cc1NC(=O)C(C)C
inactive: growth inhibition [1] -1.65% | growth inhibition [2] 13.7% | viability increase [3] -2.89% | viability [4] 110% | viability [5] 105% | inhibition [6] 0.965% | RAM network inhibition [7] -0.58%

COc1cccc(OCCn2c(C)c(/C=N/n3cnnc3)c3ccccc32)c1
inactive: growth inhibition [1] 4.55% | growth inhibition [2] 1.59% | viability increase [3] -2.88% | viability [4] 99.3% | viability [5] 87% | inhibition [6] 2.11% | RAM network inhibition [7] 7.39%

CCCC(=O)N(Cc1cc2cc(C)ccc2[nH]c1=O)c1ccccc1OC
inactive: growth inhibition [1] 1.1% | growth inhibition [2] 1.19% | viability increase [3] -0.05% | viability [4] 80.7% | viability [5] 78% | inhibition [6] 1.04% | RAM network inhibition [7] 9.81%

COC(=O)C1=C(C)NC(=O)NC1c1cn(-c2ccccc2)nc1-c1cccs1 (stereo not given)
inactive: growth inhibition [1] 1.5% | growth inhibition [2] 7.83% | viability increase [3] -1.94% | viability [4] 85.6% | viability [5] 82.4% | inhibition [6] 2.37% | RAM network inhibition [7] 5.72%

C=CCOc1ccc(/C(O)=C2/C(=O)C(=O)N(CCCn3ccnc3)C2c2cccs2)cc1 (stereo not given)
inactive: growth inhibition [1] -13.8% | growth inhibition [2] 0.445% | viability increase [3] 1.46% | viability [4] 95.2% | viability [5] 98.6% | inhibition [6] -0.285% | RAM network inhibition [7] 1.02%

CCOc1ccc(NC(=O)Nc2ccc3c(c2)N(C)C(=O)CS3)cc1
inactive: growth inhibition [1] -12% | growth inhibition [2] -33.6% | viability increase [3] -4.56% | viability [4] 98.9% | viability [5] 89.1% | inhibition [6] 4.93% | RAM network inhibition [7] 5.76%

CCOC(=O)c1sc(NC(=O)c2cc(S(=O)(=O)N3CCOCC3)ccc2C)nc1C
inactive: growth inhibition [1] -4.69% | growth inhibition [2] -10.3% | viability increase [3] -2.11% | viability [4] 92.3% | viability [5] 86.6% | inhibition [6] 0.57% | RAM network inhibition [7] 6.77%

COc1cccc(N2C(=O)C3ON(c4ccccc4)C(c4cccs4)C3C2=O)c1 (stereo not given)
inactive: growth inhibition [1] -13% | growth inhibition [2] 15.5% | viability increase [3] -0.83% | viability [4] 107% | viability [5] 97.8% | inhibition [6] 2.65% | RAM network inhibition [7] 4.23%

Cc1cc2oc3c(c(=O)c2cc1C)C(c1ccc(F)cc1)N(CCCN1CCOCC1)C3=O (stereo not given)
inactive: growth inhibition [1] 4.43% | growth inhibition [2] -11.3% | viability increase [3] -2.77% | viability [4] 98.5% | viability [5] 96% | inhibition [6] 1.74% | RAM network inhibition [7] 1.83%

Cc1cc(C(=O)N2CCN(S(C)(=O)=O)CC2)sc1-c1ccccc1
inactive: growth inhibition [1] -7.32% | growth inhibition [2] 3.48% | viability increase [3] -2.61% | viability [4] 94.9% | viability [5] 94% | inhibition [6] 3.19% | RAM network inhibition [7] 6.22%

CC1(C)C(c2ccc(Cl)cc2)=[N+]([O-])C2(CCCC/C2=N\O)N1O (stereo not given)
inactive: growth inhibition [1] -15.4% | growth inhibition [2] -4.64% | viability increase [3] 1.21% | viability [4] 96.5% | viability [5] 94.2% | inhibition [6] 0.555% | RAM network inhibition [7] 6.93%

CCn1c(SCC(=O)Nc2nnc(C)s2)nc2c(c1=O)SC(C)C2 (stereo not given)
inactive: growth inhibition [1] -0.875% | growth inhibition [2] -16.4% | viability increase [3] 1.14% | viability [4] 103% | viability [5] 96.6% | inhibition [6] 2.4% | RAM network inhibition [7] 2.04%

COc1ccc(N2CCN(CCCNS(=O)(=O)c3ccc4c(c3)oc(=O)n4C)CC2)cc1
inactive: growth inhibition [1] -8.8% | growth inhibition [2] 2.4% | viability increase [3] 0.06% | viability [4] 94.3% | viability [5] 97.4% | inhibition [6] 1.25% | RAM network inhibition [7] 6.05%

COc1ccc(S(=O)(=O)N2CCC(C(=O)NCCC3=CCCCC3)CC2)cc1OC
inactive: growth inhibition [1] -5.45% | growth inhibition [2] -0.575% | viability increase [3] -0.8% | viability [4] 96.2% | viability [5] 96.9% | inhibition [6] 1.67% | RAM network inhibition [7] 4.24%

Cn1c(CCNC(=O)c2ccc(F)cc2)nc2ccccc21
inactive: growth inhibition [1] 0.71% | growth inhibition [2] -11% | viability increase [3] 2.04% | viability [4] 105% | viability [5] 99.7% | inhibition [6] 1.2% | RAM network inhibition [7] 4.26%

Cc1cc(C)c(S(=O)(=O)NCCCN2CCOCC2)cc1Br
inactive: growth inhibition [1] -7.38% | growth inhibition [2] -14.8% | viability increase [3] -2.34% | viability [4] 91.8% | viability [5] 90.9% | inhibition [6] 0.75% | RAM network inhibition [7] 0.92%

O=C(Nc1ccc(N2CCOCC2)c(Cl)c1)C1CCCCC1
inactive: growth inhibition [1] 1.5% | growth inhibition [2] 4.29% | viability increase [3] -2.1% | viability [4] 97.6% | viability [5] 94.8% | inhibition [6] 0.18% | RAM network inhibition [7] 3.22%

CCC(CC)C(=O)NCCc1cc2ccc(C)c(C)c2[nH]c1=O
inactive: growth inhibition [1] -14.2% | growth inhibition [2] -21.4% | viability increase [3] -1.66% | viability [4] 103% | viability [5] 96.6% | inhibition [6] 1.66% | RAM network inhibition [7] 2.56%

CN1CCN(S(=O)(=O)c2ccc3ccccc3c2)CC1
inactive: growth inhibition [1] -0.14% | growth inhibition [2] -1.93% | viability increase [3] -2.23% | viability [4] 103% | viability [5] 105% | inhibition [6] 2.92% | RAM network inhibition [7] 0.63%

COc1ccccc1N1CCN(C(=O)CN(c2ccccc2OC)S(=O)(=O)c2ccccc2)CC1
inactive: growth inhibition [1] -0.685% | growth inhibition [2] -7.83% | viability increase [3] -1.57% | viability [4] 87.5% | viability [5] 83.9% | inhibition [6] 0.845% | RAM network inhibition [7] 4.88%

CCOCCOC(=O)C1=C(C)N(C)C(=O)NC1c1ccccc1Cl (stereo not given)
inactive: growth inhibition [1] 1.35% | growth inhibition [2] -7.18% | viability increase [3] -1.78% | viability [4] 101% | viability [5] 99.8% | inhibition [6] 0.375% | RAM network inhibition [7] 0.57%

CC(=O)c1c(NC(=O)C(C)C)nc(C)nc1-c1ccccc1
inactive: growth inhibition [1] -6.5% | growth inhibition [2] -8.2% | viability increase [3] -0.66% | viability [4] 98.4% | viability [5] 100% | inhibition [6] 1.69% | RAM network inhibition [7] -0.83%

COc1ccc(OCCC(=O)OCC(=O)NCc2ccco2)cc1
inactive: growth inhibition [1] -11% | growth inhibition [2] 1.25% | viability increase [3] -1.75% | viability [4] 92.2% | viability [5] 92.2% | inhibition [6] 1.01% | RAM network inhibition [7] 4.11%

CCN1CCn2c3c(c4cc(C)ccc42)CCCC31 (stereo not given)
inactive: growth inhibition [1] -4.94% | growth inhibition [2] -6.53% | viability increase [3] -2.11% | viability [4] 80.1% | viability [5] 74.9% | inhibition [6] 0.895% | RAM network inhibition [7] 0.21%
